Source: ChEMBL document CHEMBL4316590, “Discovery and synthesis of novel beesioside I derivatives with potent anti-HIV activity” (Eur J Med Chem, 2019)

Columns and labels:
MT4 = test: Cytotoxicity against human MT4 cells assessed as reduction in cell viability after 3 days by CellTiter-Glo luminescent assay; assay type: cell-based; conditions: mt4, 72 h
[1] = Therapeutic index, ratio of CC50 for human MT4 cells to EC50 for HIV1 NL4-3 infected in human MT4 cells; assay type: toxicity, cell-based; conditions: read-out: Ratio CC50/EC50
How it was run: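 TI calculated as CC50 (CellTiter-Glo, MT4 cells, 3 days) divided by EC50 (HIV-1 NL4-3 Nanoluc-sec multicycle replication in MT4 cells, luciferase read-out); CC50/EC50 below 5 taken as no selective anti-HIV activity.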

[2] = system: Human immunodeficiency virus 1; test: Antiviral activity against HIV1 NL4-3 infected in human MT4 cells by luciferase reporter gene assay; assay type: functional, organism-based
How it was run: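 HIV-1 NL4-3 Nanoluc-sec reporter virus (secreted NanoLuc insert) infecting MT4 cells, multicycle replication format, compounds at various concentrations; replication read as NanoLuc luciferase activity (Nano-Glo).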

[3] = Human immunodeficiency virus 1, NL4-3, MT4, read-out: EC50

SMILES | CC50 (MT4) | selectivity ratio [1] | EC50 [2, 3] | EC50 [2]
CC(=O)O[C@H]1[C@H](O)[C@@]2(C)[C@@H]3CC[C@H]4C(C)(C)[C@@H](O[C@@H]5OC[C@@H](O)[C@H](O)[C@H]5O)CC[C@@]45C[C@@]35CC[C@@]23CO[C@@](C)(CCC(=O)C(C)(C)O)[C@@H]13 | > 40 µM | < 5 | > 10 µM | –
CC(=O)O[C@H]1[C@@H](OC(C)=O)[C@@]2(C)[C@@H]3CC[C@H]4C(C)(C)[C@@H](OC(=O)CCCC(=O)O)CC[C@@]45C[C@@]35CC[C@@]23CO[C@@]2(C(C)(C)O)CC[C@](C)(O2)[C@@H]13 | > 20 µM | < 5 | – | Not Active
CC(=O)O[C@H]1[C@@H](OC(C)=O)[C@@]2(C)[C@@H]3CC[C@H]4C(C)(C)[C@@H](OC(=O)CC(C)(C)C(=O)O)CC[C@@]45C[C@@]35CC[C@@]23CO[C@@]2(C(C)(C)O)CC[C@](C)(O2)[C@@H]13 | > 20 µM | > 800 | 0.025 µM | –
CC(=O)O[C@H]1[C@H](O)[C@H]([C@]2(C)CC[C@@H](C(C)(C)O)O2)[C@@]2(C)CC[C@@]34C[C@@]35CC[C@H](O[C@@H]3OC[C@@H](O)[C@H](O)[C@H]3O)C(C)(C)[C@@H]5CC[C@H]4[C@]12C | > 40 µM | – | 4.85 µM | –
CC1(C)[C@@H](O)CC[C@]23C[C@]24CC[C@]25CO[C@@]6(C(C)(C)O)CC[C@](C)(O6)[C@H]2[C@@H](O)[C@@H](O)[C@@]5(C)[C@@H]4CC[C@@H]13 | > 40 µM | < 5 | > 40 µM | –
CC(=O)O[C@H]1[C@@H](OC(C)=O)[C@@]2(C)[C@@H]3CC[C@H]4C(C)(C)[C@@H](OC(=O)CCC(C)(C)C(=O)O)CC[C@@]45C[C@@]35CC[C@@]23CO[C@@]2(C(C)(C)O)CC[C@](C)(O2)[C@@H]13 | > 5 µM | – | 0.048 µM | –
CC(=O)O[C@H]1[C@@H](OC(C)=O)[C@@]2(C)[C@@H]3CC[C@H]4C(C)(C)[C@@H](OC(C)=O)CC[C@@]45C[C@@]35CC[C@@]23CO[C@@]2(C(C)(C)O)CC[C@](C)(O2)[C@@H]13 | > 40 µM | – | 2.44 µM | –
CC(=O)O[C@H]1[C@@H]2O[C@@]3(C(C)(C)O[C@H]4O[C@H](CO)[C@@H](O)[C@H](O)[C@H]4O)CC[C@](C)(O3)[C@@H]2[C@@]2(C)CC[C@@]34C[C@@]35CC[C@H](O[C@@H]3OC[C@@H](O)[C@H](O)[C@H]3O)C(C)(C)[C@@H]5CC[C@H]4[C@]12C | 35.4 µM | 9.4 | 3.76 µM | –
CC(=O)O[C@H]1[C@@H](OC(C)=O)[C@@]2(C)[C@@H]3CC[C@H]4C(C)(C)C(=O)CC[C@@]45C[C@@]35CC[C@@]23CO[C@@]2(C(C)(C)O)CC[C@](C)(O2)[C@@H]13 | > 30 µM | < 5 | – | Not Active
C[C@@H]1O[C@@H](O[C@H]2[C@H](O[C@H]3CC[C@]45C[C@]46CC[C@]4(C)[C@@H]([C@]7(C)CC[C@@H](C(C)(C)O)O7)[C@@H](O)C[C@@]4(C)[C@@H]6[C@@H](O)C[C@H]5C3(C)C)OC[C@@H](O)[C@@H]2O)[C@H](O)[C@H](O)[C@H]1O | > 40 µM | < 5 | > 10 µM | –
CC(=O)O[C@H]1[C@@H](OC(C)=O)[C@@]2(C)[C@@H]3CC[C@H]4C(C)(C)[C@@H](OC(=O)CCC(=O)O)CC[C@@]45C[C@@]35CC[C@@]23CO[C@@]2(C(C)(C)O)CC[C@](C)(O2)[C@@H]13 | > 40 µM | – | 7.7 µM | –
CC(=O)O[C@H]1[C@@H](OC(C)=O)[C@@]2(C)[C@@H]3CC[C@H]4C(C)(C)[C@@H](OC(=O)COCC(=O)O)CC[C@@]45C[C@@]35CC[C@@]23CO[C@@]2(C(C)(C)O)CC[C@](C)(O2)[C@@H]13 | > 5 µM | – | 0.12 µM | –
CC(=O)O[C@H]1[C@@H](O)[C@@]2(C)[C@@H]3[C@@H](O)C[C@H]4C(C)(C)[C@@H](O[C@@H]5OC[C@@H](O)[C@H](O)[C@H]5O)CC[C@@]45C[C@@]35CC[C@@]23CO[C@@]2(C(C)(C)O)CC[C@](C)(O2)[C@@H]13 | > 40 µM | < 5 | – | Not Active
CC(=O)O[C@H]1[C@@H](OC(C)=O)[C@@]2(C)[C@@H]3CC[C@H]4C(C)(C)[C@@H](OC(=O)CC(C)C(=O)O)CC[C@@]45C[C@@]35CC[C@@]23CO[C@@]2(C(C)(C)O)CC[C@](C)(O2)[C@@H]13 (some centres not stated) | > 20 µM | – | 1.11 µM | –
CC(C)(O)[C@@H]1CC[C@@](C)([C@H]2[C@@H](O)[C@H](O)[C@@]3(C)[C@@H]4[C@@H](O)C[C@H]5C(C)(C)[C@@H](O[C@@H]6OC[C@@H](O)[C@H](O)[C@H]6O)CC[C@@]56C[C@@]46CC[C@]23C)O1 | > 40 µM | < 5 | – | Not Active
CC(=O)O[C@H]1[C@@H]2O[C@@]3(C(C)(C)O)CC[C@](C)(O3)[C@@H]2[C@@]2(CO)CC[C@@]34C[C@@]35CC[C@H](O[C@@H]3OC[C@@H](O)[C@H](O)[C@H]3O)C(C)(C)[C@@H]5CC[C@H]4[C@]12C | > 40 µM | < 5 | – | Not Active
CC(=O)O[C@H]1[C@@H](OC(C)=O)[C@@]2(C)[C@@H]3CC[C@H]4C(C)(C)[C@@H](OC(=O)CC5(CC(=O)O)CCCC5)CC[C@@]45C[C@@]35CC[C@@]23CO[C@@]2(C(C)(C)O)CC[C@](C)(O2)[C@@H]13 | > 20 µM | – | 1.59 µM | –
CC(=O)O[C@H]1[C@@H](OC(C)=O)[C@@]2(C)[C@@H]3CC[C@H]4C(C)(C)[C@@H](O[C@@H]5OC[C@@H](O)[C@H](O)[C@H]5O)CC[C@@]45C[C@@]35CC[C@@]23CO[C@@]2(C(C)(C)O)CC[C@](C)(O2)[C@@H]13 | > 40 µM | – | 2.32 µM | –
CC(=O)O[C@H]1[C@@H](O)[C@@]2(C)[C@@H]3CC[C@H]4C(C)(C)[C@@H](O[C@@H]5OC[C@@H](O)[C@H](O)[C@H]5O)CC[C@@]45C[C@@]35CC[C@@]23CO[C@@]2(C(C)(C)O)CC[C@](C)(O2)[C@@H]13 | > 40 µM | – | 4.65 µM | –
C[C@@H]1O[C@@H](O[C@H]2[C@H](O[C@H]3CC[C@]45C[C@]46CC[C@]4(C)[C@@H]([C@]7(C)CC[C@@H](C(C)(C)O)O7)[C@@H](O)C[C@@]4(C)[C@@H]6CC[C@H]5C3(C)C)OC[C@@H](O)[C@@H]2O)[C@H](O)[C@H](O[C@@H]2O[C@H](CO)[C@@H](O)[C@H](O)[C@H]2O)[C@H]1O | > 40 µM | < 5 | > 10 µM | –
CC1(C)[C@@H](O[C@@H]2OC[C@@H](O)[C@H](O)[C@H]2O)CC[C@]23C[C@]24CC[C@]25CO[C@@]6(C(C)(C)O)CC[C@](C)(O6)[C@H]2[C@@H](O)[C@@H](O)[C@@]5(C)[C@@H]4CC[C@@H]13 | > 40 µM | – | 7.62 µM | –
CC(=O)O[C@H]1[C@@H](OC(C)=O)[C@@]2(C)[C@@H]3CC[C@H]4C(C)(C)[C@@H](O)CC[C@@]45C[C@@]35CC[C@@]23CO[C@@]2(C(C)(C)O)CC[C@](C)(O2)[C@@H]13 | > 40 µM | < 5 | – | Not Active
CC(=O)O[C@H]1[C@@H](OC(C)=O)[C@@]2(C)[C@@H]3CC[C@H]4C(C)(C)[C@@H](O[C@@H]5OC[C@@H](O)[C@H](O)[C@H]5O)CC[C@@]45C[C@@]35CC[C@@]23CO[C@@](C)(CCC(=O)C(C)(C)O)[C@@H]13 | > 30 µM | < 5 | > 30 µM | –
CC(=O)O[C@H]1[C@@H](OC(C)=O)[C@@]2(C)[C@@H]3CC[C@H]4C(C)(C)[C@@H](OC(=O)CC(C)(C)CC(=O)O)CC[C@@]45C[C@@]35CC[C@@]23CO[C@@]2(C(C)(C)O)CC[C@](C)(O2)[C@@H]13 | > 20 µM | < 5 | – | Not Active
CCC(=O)O[C@H]1CC[C@]23C[C@]24CC[C@]25CO[C@@]6(C(C)(C)O)CC[C@](C)(O6)[C@H]2[C@@H](OC(C)=O)[C@@H](OC(C)=O)[C@@]5(C)[C@@H]4CC[C@H]3C1(C)C | > 40 µM | < 5 | – | Not Active
CC(=O)O[C@H]1[C@@H](OC(C)=O)[C@@]2(C)[C@@H]3CC[C@H]4C(C)(C)[C@@H](OC(=O)CC(C)CC(=O)O)CC[C@@]45C[C@@]35CC[C@@]23CO[C@@]2(C(C)(C)O)CC[C@](C)(O2)[C@@H]13 (mixture of isomers) | > 20 µM | < 5 | – | Not Active
C=C(C)[C@@H]1CC[C@]2(C(=O)O)CC[C@]3(C)[C@H](CC[C@@H]4[C@@]5(C)CC[C@H](OC(=O)CC(C)(C)C(=O)O)C(C)(C)[C@@H]5CC[C@]43C)[C@@H]12 [BEVIRIMAT] | 15.9 µM | 612 | 0.026 µM | –
Cc1cn([C@H]2C[C@H](N=[N+]=[N-])[C@@H](CO)O2)c(=O)[nH]c1=O [ZIDOVUDINE] | 77.5 µM | – | – | –
